Assay results from ChEMBL document CHEMBL1671655, “Anidulafungin is fungicidal and exerts a variety of postantifungal effects against Candida albicans, C. glabrata, C. parapsilosis, and C. krusei isolates” (2009).
≈ marks a conversion by molar mass, not a printed value. Calls of active or inactive are those of the source. No cut-off for these calls is given here. Starred links: 1 amine or outer side, 2 acyl side, 3 side chain; linkers in the order of their positions; H or OH if unused. Positions of bridges follow the written chain, without caps; N, C: chain ends. Non-standard residues stand in square brackets, D forms with d. Residues, ends and D or L forms follow the SMILES beside them. *: point of attachment. pTerphenylCO(4''-OnC5H11) = CCCCCOc1ccc(-c2ccc(-c3ccc(C(=O)*)cc3)cc2)cc1; Orn(4R-OH,5R-OH) = O=C([C@H](C[C@@H](O)[C@@H](O)N[*:3])N[*:1])[*:2]; hTyr(3S-OH,4S-OH) = N[C@H](C(=O)O)[C@H](O)[C@@H](O)c1ccc(O)cc1; Pro(3S-OH,4S-Me) = C[C@H]1CN[C@H](C(=O)O)[C@H]1O; Hyp = O=C(O)[C@@H]1C[C@@H](O)CN1

Columns and labels:
[1] = system: Candida parapsilosis; assay: Fungicidal activity against Candida parapsilosis isolate A assessed as log reduction in bacterial count at 16 times MIC after 48 hrs by time-kill analysis; format: functional; conditions: Lodderomyces parapsilosis
Procedure, shortened: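 Isolates subcultured twice on SDA, then suspended to 0.5 McFarland and diluted into RPMI 1640 (MOPS, pH 7.0) with or without anidulafungin, giving about 1 x 10^5 to 5 x 10^5 CFU/ml. Tubes were shaken at 35°C. Samples were taken at 0, 2, 4, 8, 12, 24 and 48 h, serially diluted 10-fold, plated on SDA, and CFU counted after 48 h at 35°C. Each isolate was run twice; mean values.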

[2] = system: Nakaseomyces glabratus; assay: Fungicidal activity against Candida glabrata isolate 2 assessed as log reduction in bacterial count at 16 times MIC after 48 hrs by time-kill analysis; format: functional; conditions: isolate 2, 48 h
Procedure, shortened: (§1)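 Isolates subcultured twice on SDA, suspended to 0.5 McFarland, giving ~1 x 10^5 to 5 x 10^5 CFU/ml in MOPS-buffered RPMI 1640 (pH 7.0) with or without drug at multiples of MIC (MIC by CLSI M27-A3). Tubes shaken at 35°C with continuous drug. Sampled at 0–48 h, diluted 10-fold and plated on SDA; CFU counted after 48 h at 35°C. Run twice per isolate; means.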

[3] = system: Pichia kudriavzevii; assay: Fungicidal activity against Candida krusei isolate 1 assessed as log reduction in bacterial count at 16 times MIC after 48 hrs by time-kill analysis; format: functional; conditions: isolate 1, 48 h; procedure, shortened: as §1
[4] = system: Pichia kudriavzevii; assay: Fungicidal activity against Candida krusei isolate 1 assessed as log reduction in bacterial count at MIC after 48 hrs by time-kill analysis; format: functional; conditions: isolate 1, 48 h; procedure, shortened: as §1
[5] = system: Candida albicans; assay: Fungicidal activity against Candida albicans isolate 1 assessed as log reduction in bacterial count at 16 times MIC after drug exposure for 1 hr followed by washout measured after 48 hrs in the absence of drug by PAFE study; format: functional
Procedure, shortened: (§2)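 Starting inoculum ~1 x 10^5 to 5 x 10^5 CFU/ml in MOPS-buffered RPMI 1640 (pH 7.0) with drug at multiples of the CLSI M27-A3 MIC. After 1 h at 35°C, cells washed and centrifuged three times at 1,400 x g for 10 min, then resuspended in warm drug-free RPMI. Shaken at 35°C and plated on SDA at 0–48 h; CFU counted after 48 h. Run twice per isolate; means.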

[6] = system: Candida parapsilosis; assay: Fungicidal activity against Candida parapsilosis isolate A assessed as log reduction in bacterial count at 16 times MIC after drug exposure for 1 hr followed by washout measured after 48 hrs in the absence of drug by PAFE study; format: functional; conditions: Lodderomyces parapsilosis
Procedure, shortened: (§3)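 Inoculum about 1 x 10^5 to 5 x 10^5 CFU/ml in RPMI 1640 (MOPS, pH 7.0) with drug, shaken at 35°C for 1 h. Cells were then washed and centrifuged at 1,400 x g for 10 min (3 cycles) and resuspended in warm drug-free RPMI. Samples plated on SDA at 0, 2, 4, 8, 12, 24 and 48 h; CFU counted after 48 h at 35°C. Run twice per isolate; means.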

[7] = system: Candida parapsilosis; assay: Fungicidal activity against Candida parapsilosis isolate A assessed as log reduction in bacterial count at 4 times MIC after drug exposure for 1 hr followed by washout measured after 48 hrs in the absence of drug by PAFE study; format: functional; conditions: Lodderomyces parapsilosis; procedure, shortened: as §3
[8] = system: Candida parapsilosis; assay: Fungicidal activity against Candida parapsilosis isolate S assessed as log reduction in bacterial count at MIC after drug exposure for 1 hr followed by washout measured after 48 hrs in the absence of drug by PAFE study; format: functional; conditions: Lodderomyces parapsilosis; procedure, shortened: as §3
[9] = system: Nakaseomyces glabratus; assay: Fungicidal activity against Candida glabrata isolate 2 assessed as log reduction in bacterial count at 16 times MIC after drug exposure for 1 hr followed by washout measured after 48 hrs in the absence of drug by PAFE study; format: functional; procedure, shortened: as §2
[10] = system: Candida albicans; assay: Antifungal activity against Candida albicans isolate 1 assessed as time period for bacterial growth inhibition at 4 times MIC after 1 hr drug exposure; format: functional
Procedure, shortened: (§4)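 Inoculum of about 1 x 10^5 to 5 x 10^5 CFU/ml in MOPS-buffered RPMI (pH 7.0), shaken at 35°C and exposed to drug for 1 h. Cells then washed and centrifuged three times and resuspended in drug-free warm RPMI. Samples plated on SDA at 0, 2, 4, 8, 12, 24 and 48 h, with CFU counted after 48 h at 35°C. Run twice per isolate; values are means.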

[11] = system: Candida parapsilosis; assay: Antifungal activity against Candida parapsilosis isolate 1 assessed as time period for bacterial growth inhibition at 4 times MIC after 1 hr drug exposure; format: functional; procedure, shortened: as §4
[12] = system: Candida parapsilosis; assay: Antifungal activity against Candida parapsilosis by NCCLS M27A broth microdilution method; format: functional; conditions: Lodderomyces parapsilosis
[13] = system: Pichia kudriavzevii; assay: Antifungal activity against Candida krusei by NCCLS M27A broth microdilution method; format: functional
[14] = system: Nakaseomyces glabratus; assay: Antifungal activity against Candida glabrata by NCCLS M27A broth microdilution method; format: functional
[15] = system: Meyerozyma guilliermondii; assay: Antifungal activity against Candida guilliermondii by NCCLS M27A broth microdilution method; format: functional
[16] = system: Candida albicans; assay: Antifungal activity against Candida albicans isolate 1 by CLSI M27-A3 broth microdilution method; format: functional
Procedure, shortened: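 CLSI M27-A3 broth microdilution in RPMI 1640 buffered to pH 7.0 with MOPS. Starting inoculum 0.5 x 10^3 to 2.5 x 10^3 cells/ml, incubated at 35°C. MIC read as the lowest concentration giving >50% growth reduction versus control. Each isolate tested on at least three occasions.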

[17] = system: Pichia kudriavzevii; assay: Antifungal activity against Candida krusei assessed as time period for bacterial regrowth inhibition after 1 hr drug exposure; format: functional
[18] = system: Candida parapsilosis; assay: Antifungal activity against Candida parapsilosis assessed as time period for bacterial regrowth inhibition after 1 hr drug exposure; format: functional
[19] = system: Candida albicans; assay: Antifungal activity against Candida albicans assessed as time period for bacterial regrowth inhibition after 1 hr drug exposure; format: functional
[20] = system: Candida parapsilosis; assay: Increase in susceptibility to SDS in Candida parapsilosis isolate A assessed as cell wall damage at MIC after 1 hr relative to control; format: functional, organism-based
Procedure, shortened: (§5)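 Cells recovered 8 h after a 1-h drug exposure were grown in YPD with 1% glucose to exponential phase and adjusted to OD599 0.1. Undiluted culture and 10-fold serial dilutions were spotted onto YPD plates containing SDS (0.01 to 0.04%), then incubated 72 h at 30°C. Growth compared with unexposed control cells; triplicate.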

[21] = system: Candida albicans; assay: Increase in susceptibility to SDS in Candida albicans ATCC 90028 assessed as cell wall damage at 16 times MIC after 1 hr relative to control; format: functional, organism-based; procedure, shortened: as §5
[22] = system: Nakaseomyces glabratus; assay: Increase in susceptibility to SDS in Candida glabrata isolate 3 assessed as cell wall damage at 16 times MIC after 1 hr relative to control; format: functional, organism-based; procedure, shortened: as §5
[23] = system: Candida parapsilosis; assay: Antifungal activity against Candida parapsilosis isolate A assessed as cell wall damage at MIC by Transmission electron microscopy; format: functional, organism-based
Procedure, shortened: (§6)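 Cells recovered 8 h after a 1-h drug exposure were grown on SDA for 24 h at 35°C. Colonies fixed at 4°C in 0.1 M cacodylate (pH 7.2) with 2% glutaraldehyde and 2% paraformaldehyde, ethanol-dehydrated and embedded in Lowicryl K4M. Thin sections examined by transmission EM.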

[24] = system: Candida albicans; assay: Antifungal activity against Candida albicans isolate 1 assessed as cell wall damage at 4 times MIC by Transmission electron microscopy; format: functional, organism-based; procedure, shortened: as §6
[25] = system: Candida albicans; assay: Antifungal activity against Candida albicans isolate 1 coincubated with mouse J774 macrophages assessed as macrophage induced bacterial cell killing at 4 times MIC (reference value: 14 +/- 8 %); format: functional

`CCCCCOc1ccc(-c2ccc(-c3ccc(C(=O)N[C@H]4C[C@@H](O)[C@@H](O)NC(=O)[C@@H]5[C@@H](O)[C@@H](C)CN5C(=O)[C@H]([C@@H](C)O)NC(=O)[C@H]([C@H](O)[C@@H](O)c5ccc(O)cc5)NC(=O)[C@@H]5C[C@@H](O)CN5C(=O)[C@H]([C@@H](C)O)NC4=O)cc3)cc2)cc1` [ANIDULAFUNGIN] ({pTerphenylCO(4''-OnC5H11)}-[Orn(4R-OH,5R-OH)]T[Hyp][hTyr(3S-OH,4S-OH)]T[Pro(3S-OH,4S-Me)]; lactam 1-C) was tested, and the log reduction [1] was 3.42 log CFU/ml, the log reduction [2] was 3.14 log CFU/ml and the log reduction [3] was 3 log CFU/ml. For the same molecule, the log reduction [4] was 1.74 log CFU/ml, the log reduction [5] was 2.64 and the log reduction [6] was 3.47. The log reduction [7] was 2.54, the log reduction [8] was 0.41 and the log reduction [9] was 2.92. It also gave a Time [10] of 8 h, a Time [11] of 8 h and an MIC90 [12] of 2 µg/mL (≈ 1.75 µM). For the same molecule, the MIC90 [13] was 0.06 µg/mL (≈ 0.0526 µM), the MIC90 [14] was 0.06 µg/mL (≈ 0.0526 µM) and the MIC90 [15] was 2 µg/mL (≈ 1.75 µM). For the same molecule, the MIC [16] was 0.015 µg/mL (≈ 0.0132 µM), the Time [17] was “>=12 hr” and the Time [18] was “>=12 hr”. The Time [19] was “>=12 hr”, the Activity [20] was “Active” and the Activity [21] was “Active”. For the same molecule, the Activity [22] was “Active”, the Activity [23] was “Active” and the Activity [24] was “Active”. The “inhibition (INH)” value [25] was 37%.
